Measurements taken from ChEMBL document CHEMBL1126114, “A novel orally active inhibitor of IL-1 generation: synthesis and structure-activity relationships of 3-(4-hydroxy-1-naphthalenyl)-2-propenoic acid derivatives” (J Med Chem, 1992).
“And” between values parts separate entries of the source, which are not always exact repeats. Identical values can stand only once.

Legend:
Type in all cases: functional
Rattus norvegicus [1] = test: In vivo percent inhibition of IL-1 generation in rat CMC-LPS air pouch model at 100 uM concentration (local administration)
How it was run: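 Rat air pouch: 10 mL air s.c. into the dorsum, 2% CMC-Na in saline 24 h later, then LPS 5 ng 24 h after CMC. Compound given locally in 5% EtOH-RPMI with 30% autologous serum, 100 μM final in exudate, at 30 min before and just before LPS. Exudate IL-1 (extra- plus intracellular) read by LAF at 4 h. n=5; % inhibition ± SEM.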

Rattus norvegicus [2] = organism: Rattus norvegicus; test: In vitro inhibitory activity against IL-1 generation by using rat exudated macrophages
How it was run: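 Fisher rat peritoneal exudate cells collected 4 days after i.p. 2.5% glycogen. Cells adhered 1.5 h at 37 °C in 1% normal rat serum. Adherent macrophages stimulated with LPS 1 ng/mL for 4 h ± compound. Intracellular IL-1 read by LAF assay against a recombinant human IL-1α curve. IC50 by least squares; mean of duplicates.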

Homo sapiens = organism: Homo sapiens; test: In vitro inhibitory activity against IL-1 generation by using human monocyte
How it was run: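 Healthy-donor peripheral mononuclear cells, adhered 1.5 h in RPMI 1640 with 10% heat-inactivated autologous serum. Adherent monocytes then stimulated with LPS 1 μg/mL for 16–18 h in 1% autologous serum with 0.1% ethanol, ± drug. Extra- plus intracellular IL-1 read by LAF assay against a recombinant human IL-1β curve. IC50 by least squares; mean of ≥2 experiments.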

Rattus norvegicus [3] = test: Compound was evaluated in vivo for the percent inhibition of IL-1 generation in rat CMC-LPS air pouch model at 200 mg/Kg concentration (oral administration)
How it was run: (§1)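 Rat CMC-LPS air pouch: air s.c., 2% CMC-Na 24 h later, LPS 5 ng 24 h after that. Compound given orally in 0.5% methyl cellulose 2 h before LPS. Exudate collected at 4 h; IL-1 (extra- plus intracellular) read by LAF assay against a recombinant human IL-1α curve.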

Rattus norvegicus [4] = test: Compound was evaluated in vivo for the percent inhibition of IL-1 generation in rat CMC-LPS air pouch model at 50 mg/Kg concentration (oral administration); how it was run: as §1

| SMILES | Inhibition (Rattus norvegicus [1]) | IC50 (Rattus norvegicus [2]) | IC50 (Homo sapiens) | inhibition in vivo at 200 mg/kg (Rattus norvegicus [3]) | inhibition in vivo at 50 mg/kg (Rattus norvegicus [4]) |
| --- | --- | --- | --- | --- | --- |
| CCCC/C(=C\C(=O)O)c1cc(OC)c(O)c2c(CC)cccc12 | 52% | > 10 µM | 5.8 µM | – | – |
| CCc1cccc2c(/C=C/C(=O)O)cc(OC)c(O)c12 | 88% | 1.5 µM | 2.4 µM | < 25% | – |
| CCc1cccc2c(O)c(OC)cc(/C=C/C(=O)O)c12 | 26% | 5.5 µM | 1.8 µM | – | – |
| COc1cc(/C=C(/C)C(=O)O)c2cccc(C(C)C)c2c1O | 87% and 79% | 1.4 µM | 2.1 µM | – | 29% |
| CCCc1cccc2c(/C=C(\C)C(=O)O)cc(OC)c(O)c12 | 91% | – | – | 67% | < 25% |
| CCCc1cccc2c(/C=C(/CC)C(=O)O)cc(OC)c(O)c12 | 90% and 78% | < 1 µM | < 1 µM | – | 47% |
| CC/C(=C\c1cc(OC)c(O)c2c(CC)cccc12)C(=O)O | 72% | 1.4 µM | – | 41% | – |
| CCc1cccc2c(/C(C)=C\C(=O)O)cc(OC)c(O)c12 | <25% | > 10 µM | – | – | – |
| CCc1cccc2c(/C=C(/C(=O)O)c3ccccc3)cc(OC)c(O)c12 | 42% | 2.5 µM | – | < 25% | – |
| CCCc1cccc2c(/C=C(/C)C(=O)O)cc(OC)c(O)c12 | 87% and 86% | – | – | – | 33% |
| CCCc1cccc2c(/C=C(/Cc3ccccc3)C(=O)O)cc(OC)c(O)c12 | 91% | 1.6 µM | – | 51% | – |
| CCc1ccc2c(/C=C/C(=O)O)cc(OC)c(O)c2c1 | <25% | 4.1 µM | 4 µM | – | – |
| CCc1cccc2c(/C=C(\C)C(=O)O)cc(OC)c(O)c12 | 85% | – | – | 36% | – |
| CCc1c(OC)c(O)c2ccccc2c1/C=C/C(=O)O | <25% | > 10 µM | > 10 µM | – | – |
| CCc1cccc2c(/C=C/C(=O)O)cc(OCCOC)c(O)c12 | 34% | 3.5 µM | > 10 µM | – | – |
| CCCc1cccc2c(/C=C/C(=O)O)cc(OC)c(O)c12 | 91% | < 1 µM | 2.3 µM | 32% | < 25% |

| SMILES | Inhibition (Rattus norvegicus [1]) | IC50 (Rattus norvegicus [2]) | IC50 (Homo sapiens) | inhibition in vivo at 200 mg/kg (Rattus norvegicus [3]) | inhibition in vivo at 50 mg/kg (Rattus norvegicus [4]) |
| --- | --- | --- | --- | --- | --- |
| COc1cc(/C=C(\C)C(=O)O)c2cccc(C(C)C)c2c1O | 70% | 1 µM | < 1 µM | < 25% | – |
| CCc1c(OC)c(O)c2c(CC)cccc2c1/C=C/C(=O)O | <25% | – | > 10 µM | – | – |
| CC/C(=C/c1cc(OC)c(O)c2c(CC)cccc12)C(=O)O | 90% and 71% | 2.1 µM | – | – | 43% |
| CCc1ccc2c(O)c(OC)cc(/C=C/C(=O)O)c2c1 | <25% | 4 µM | 3.9 µM | – | – |
| CCc1cccc2c(/C=C(\Cc3ccccc3)C(=O)O)cc(OC)c(O)c12 | 79% | 2.3 µM | – | < 25% | – |
| COc1cc(/C=C/C(=O)O)c2ccccc2c1O | <25% | 1.4 µM | 1.9 µM | – | – |
| CCCc1cccc2c(/C=C(\CC)C(=O)O)cc(OC)c(O)c12 | 91% | < 1 µM | 3.7 µM | 62% | – |
| COCCCc1cccc2c(/C=C/C(=O)O)cc(OC)c(O)c12 | <25% | 6.3 µM | – | – | – |
| COc1cc(/C=C/C(=O)O)c2cccc(C(C)C)c2c1O | 73% | 1 µM | 1.4 µM | < 25% | – |
| CCc1cccc2c(/C=C/C(=O)O)cc(OCc3ccccc3)c(O)c12 | 39% | 1.9 µM | 6.7 µM | – | – |
| COc1cc(/C=C/C(=O)O)c2cccc(C)c2c1O | <25% | < 1 µM | 2.5 µM | – | – |
| CCc1cccc2c(/C=C(/Cc3ccccc3)C(=O)O)cc(OC)c(O)c12 | – | 2.1 µM | – | – | < 25% |
| CCc1cccc2c(/C(C)=C/C(=O)O)cc(OC)c(O)c12 | <25% | > 10 µM | – | – | – |
| CCc1cccc2c(/C=C(\Cc3cccs3)C(=O)O)cc(OC)c(O)c12 | 44% | 6.5 µM | – | – | – |
| CCCCCOc1cc(/C=C/C(=O)O)c2cccc(CC)c2c1O | 33% | 2.5 µM | 5.3 µM | – | – |
| CCOc1cc(/C=C/C(=O)O)c2cccc(CC)c2c1O | 75% | 1.4 µM | – | – | – |
